The results in this text go back to the M2OR odorant receptor database.

Common to all, as to details: stereoisomer not certain
Assay [1] has as its target T1, UniProt Q8VGX8.
T1 sequence (whole entry): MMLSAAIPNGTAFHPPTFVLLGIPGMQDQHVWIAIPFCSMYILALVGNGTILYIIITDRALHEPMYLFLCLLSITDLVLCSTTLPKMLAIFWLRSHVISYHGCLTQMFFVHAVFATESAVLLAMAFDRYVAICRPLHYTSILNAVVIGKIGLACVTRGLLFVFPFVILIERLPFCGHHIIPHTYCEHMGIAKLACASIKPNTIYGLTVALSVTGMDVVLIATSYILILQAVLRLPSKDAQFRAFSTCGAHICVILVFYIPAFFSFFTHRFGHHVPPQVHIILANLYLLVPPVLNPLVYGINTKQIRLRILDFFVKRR
Summed up: (§1)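 Assay methods differ from source to source, frequently being transient luciferase assays in mammalian cell lines. For each receptor–molecule pair, the label responsive (active) applies when the original authors judged the measured signal statistically different from baseline, and non-responsive (inactive) applies otherwise.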

For assay [2], the target named is T2, UniProt Q8VGY6.
T2 sequence (whole entry): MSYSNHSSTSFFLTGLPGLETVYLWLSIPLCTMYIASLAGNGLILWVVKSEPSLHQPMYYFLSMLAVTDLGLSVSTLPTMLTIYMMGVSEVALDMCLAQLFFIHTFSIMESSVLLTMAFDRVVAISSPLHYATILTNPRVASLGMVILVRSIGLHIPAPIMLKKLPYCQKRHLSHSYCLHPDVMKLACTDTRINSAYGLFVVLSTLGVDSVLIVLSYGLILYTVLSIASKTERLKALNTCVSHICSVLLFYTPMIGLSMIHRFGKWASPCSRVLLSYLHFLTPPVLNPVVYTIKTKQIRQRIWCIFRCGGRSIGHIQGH
The procedure, abridged:
as §1

For assay [3], the target named is T3, UniProt Q8VGZ2.
T3 sequence (whole entry): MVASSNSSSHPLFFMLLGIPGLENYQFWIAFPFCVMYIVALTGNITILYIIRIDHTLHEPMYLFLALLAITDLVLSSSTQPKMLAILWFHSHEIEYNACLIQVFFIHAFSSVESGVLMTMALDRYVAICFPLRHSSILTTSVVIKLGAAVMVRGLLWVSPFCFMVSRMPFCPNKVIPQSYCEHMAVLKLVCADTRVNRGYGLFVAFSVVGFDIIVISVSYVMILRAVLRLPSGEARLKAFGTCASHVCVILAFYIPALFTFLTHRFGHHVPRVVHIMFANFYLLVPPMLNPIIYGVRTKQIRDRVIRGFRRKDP
The procedure, abridged:
as §1

The target in assay [4] is T4, UniProt Q8VGZ7.
T4 sequence (whole entry): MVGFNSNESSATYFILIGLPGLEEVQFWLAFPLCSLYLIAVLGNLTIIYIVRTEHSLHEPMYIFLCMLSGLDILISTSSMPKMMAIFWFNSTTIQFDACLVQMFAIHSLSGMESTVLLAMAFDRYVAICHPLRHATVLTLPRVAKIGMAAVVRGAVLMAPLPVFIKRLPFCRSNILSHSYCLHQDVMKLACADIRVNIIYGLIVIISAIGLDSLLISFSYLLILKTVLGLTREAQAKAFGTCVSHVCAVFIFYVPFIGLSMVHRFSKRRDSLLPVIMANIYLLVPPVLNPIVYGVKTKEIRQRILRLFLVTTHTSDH
Summed up:
as §1

Assay [5] addresses T5, UniProt Q8VH10.
T5 sequence (whole entry): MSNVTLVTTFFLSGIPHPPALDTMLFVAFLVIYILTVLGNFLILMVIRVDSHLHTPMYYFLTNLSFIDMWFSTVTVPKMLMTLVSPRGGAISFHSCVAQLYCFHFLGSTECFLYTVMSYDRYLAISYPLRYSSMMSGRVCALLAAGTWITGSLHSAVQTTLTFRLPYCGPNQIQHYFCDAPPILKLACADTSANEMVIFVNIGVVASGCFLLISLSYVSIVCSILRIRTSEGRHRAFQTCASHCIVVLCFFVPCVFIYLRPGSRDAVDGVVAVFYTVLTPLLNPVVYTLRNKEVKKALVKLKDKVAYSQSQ
Summed up:
as §1

Assay [6] addresses T6, UniProt Q8VH16.
T6 sequence (whole entry): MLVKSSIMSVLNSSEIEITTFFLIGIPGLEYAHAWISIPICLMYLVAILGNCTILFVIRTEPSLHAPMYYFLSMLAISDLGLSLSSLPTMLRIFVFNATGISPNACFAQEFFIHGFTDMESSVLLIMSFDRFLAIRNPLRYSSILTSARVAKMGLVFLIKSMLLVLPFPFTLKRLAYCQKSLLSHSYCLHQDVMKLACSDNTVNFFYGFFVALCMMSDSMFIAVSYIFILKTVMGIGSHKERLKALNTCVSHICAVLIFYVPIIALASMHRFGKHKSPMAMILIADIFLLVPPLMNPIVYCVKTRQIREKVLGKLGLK
The procedure, abridged:
as §1

In assay [7] the target is T7, UniProt Q8VH20.
T7 sequence (whole entry): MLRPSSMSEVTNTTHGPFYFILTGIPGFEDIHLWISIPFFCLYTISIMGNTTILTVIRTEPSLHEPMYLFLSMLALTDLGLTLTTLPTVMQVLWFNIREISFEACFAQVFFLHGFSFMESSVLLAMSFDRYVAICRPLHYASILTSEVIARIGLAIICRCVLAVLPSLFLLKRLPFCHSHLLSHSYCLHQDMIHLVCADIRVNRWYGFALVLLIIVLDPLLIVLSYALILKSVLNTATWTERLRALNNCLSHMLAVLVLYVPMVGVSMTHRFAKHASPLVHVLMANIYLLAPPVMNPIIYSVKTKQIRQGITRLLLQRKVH
The procedure, abridged: as §1

In assay [8] the target is T8, UniProt Q8VH21.
T8 sequence (whole entry): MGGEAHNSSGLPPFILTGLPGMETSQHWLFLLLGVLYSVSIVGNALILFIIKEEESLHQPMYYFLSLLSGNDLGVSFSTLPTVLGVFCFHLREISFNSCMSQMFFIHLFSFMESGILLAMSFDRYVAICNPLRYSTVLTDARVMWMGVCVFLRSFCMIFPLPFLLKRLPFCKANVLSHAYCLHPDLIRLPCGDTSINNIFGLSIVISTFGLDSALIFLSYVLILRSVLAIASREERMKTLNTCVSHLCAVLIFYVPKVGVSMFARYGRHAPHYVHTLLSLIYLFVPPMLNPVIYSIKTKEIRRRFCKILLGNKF
The procedure, abridged:
as §1

The target in assay [9] is T9, UniProt Q8VH18.
T9 sequence (whole entry): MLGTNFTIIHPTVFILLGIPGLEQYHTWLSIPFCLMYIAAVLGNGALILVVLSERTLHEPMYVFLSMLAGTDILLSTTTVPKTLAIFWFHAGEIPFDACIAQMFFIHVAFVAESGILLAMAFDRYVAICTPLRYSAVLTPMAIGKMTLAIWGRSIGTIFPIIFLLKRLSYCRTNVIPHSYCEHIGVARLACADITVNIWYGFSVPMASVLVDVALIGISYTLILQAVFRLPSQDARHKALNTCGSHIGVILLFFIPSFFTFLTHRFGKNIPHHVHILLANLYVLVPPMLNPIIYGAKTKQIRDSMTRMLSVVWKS
The procedure, abridged: as §1

As to `CCCCOC=O`, the “odorant receptor agonist call” value in assay [1], in assay [2], in assay [3], in assay [4], in assay [5] and in assay [6] was “inactive” each time. Also, the “odorant receptor agonist call” value in assay [7] and in [8] was “inactive” throughout.

`CCOC(=O)C(C)C`: the “odorant receptor agonist call” value in assay [1], in assay [2], in [3], in assay [4], in [5] and in assay [6] was “inactive” each time. Also, the “odorant receptor agonist call” value in assay [7] and in assay [8] was “inactive” in each case.

For `CCCCCCCCC(=O)O`, the “odorant receptor agonist call” value in [1], in assay [3], in [4], in assay [9] and in assay [7] was “active” throughout. Also, the “odorant receptor agonist call” value in assay [2], in assay [5], in assay [6] and in [8] was “inactive” each time.

As for `O=C1CCOc2ccccc21`, the “odorant receptor agonist call” value in [1], in assay [2], in assay [3], in assay [4], in assay [5] and in assay [6] was “inactive” in each case. Besides, the “odorant receptor agonist call” value in assay [7] and in assay [8] was “inactive” each time.

Consider `CCCCCCC(C)=O`, for which the “odorant receptor agonist call” value in [1], in assay [2], in [3], in assay [4], in [5] and in assay [6] was “inactive” each time. For the same molecule, the “odorant receptor agonist call” value in assay [7] and in assay [8] was “inactive” in each case.

In the case of `CC12CCC(CC1=O)C2(C)C` (stereo not given), the “odorant receptor agonist call” value in assay [1], in assay [2], in assay [3], in assay [4], in assay [5] and in assay [6] was “inactive” in each case. Moreover, the “odorant receptor agonist call” value in [7] and in [8] was “inactive” each time.

For `CCCCCC(=O)CC`, the “odorant receptor agonist call” value in assay [1], in [2], in assay [3], in assay [4], in assay [5] and in assay [6] was “inactive” each time. Also, the “odorant receptor agonist call” value in assay [7] and in assay [8] was “inactive” in each case.

For the molecule `CCCCCCOC(C)=O`, the “odorant receptor agonist call” value in assay [1], in [2], in [3], in assay [4], in [5] and in assay [6] was “inactive” in each case. For the same molecule, the “odorant receptor agonist call” value in assay [7] and in assay [8] was “inactive” in each case.

In the case of `C=CCOC(=O)CCCCCC`, the “odorant receptor agonist call” value in assay [1], in [2], in [3], in [4], in assay [5] and in assay [6] was “inactive” in each case. In addition, the “odorant receptor agonist call” value in assay [7] and in [8] was “inactive” each time.

As for `CC(=O)OCc1ccccc1`, the “odorant receptor agonist call” value in assay [1], in assay [2], in [3], in assay [4], in assay [6] and in assay [7] was “inactive” in each case. In addition, the “odorant receptor agonist call” value in assay [8] was “inactive”. In addition, the “odorant receptor agonist call” value in assay [5] is “active”.

As for `CCC(=O)O`, the “odorant receptor agonist call” value in assay [1], in assay [2], in assay [3], in assay [4], in assay [5] and in assay [6] was “inactive” throughout. The “odorant receptor agonist call” value in [7] and in assay [8] was “inactive” each time.

As for `CC(=O)Oc1ccccc1`, the “odorant receptor agonist call” value in assay [1], in assay [2], in assay [3], in [4], in assay [6] and in assay [7] was “inactive” in each case. In assay [8], the “odorant receptor agonist call” value was “inactive”. The “odorant receptor agonist call” value in [5] was “active”.

On to `CCCCCCCCO`, for which the “odorant receptor agonist call” value in [1], in [2], in assay [3], in assay [4], in [5] and in [6] was “inactive” each time. For the same molecule, the “odorant receptor agonist call” value in [7] and in assay [8] was “inactive” throughout. In addition, the “odorant receptor agonist call” value in assay [9] was “active”.

In the case of `CCC(=O)C(=O)CC`, the “odorant receptor agonist call” value in assay [1], in [2], in assay [3], in assay [4], in assay [5] and in assay [6] was “inactive” in each case. Besides, the “odorant receptor agonist call” value in assay [7] and in assay [8] was “inactive” in each case.

With `CCCCC(C)=O`, the “odorant receptor agonist call” value in assay [1], in [2], in assay [3], in assay [4], in assay [5] and in assay [6] was “inactive” each time. The “odorant receptor agonist call” value in assay [7] and in assay [8] was “inactive” in each case.

In the case of `CCCCCCCCCO`, the “odorant receptor agonist call” value in assay [1], in assay [2], in assay [3], in [4], in [5] and in assay [6] was “inactive” throughout. In addition, the “odorant receptor agonist call” value in assay [7] and in [8] was “inactive” in each case. The “odorant receptor agonist call” value in assay [9] is “active”.

In the case of `CCCCC(=O)O`, the “odorant receptor agonist call” value in [1], in assay [2], in assay [3], in [4], in [5] and in assay [6] was “inactive” in each case. The “odorant receptor agonist call” value in [7] was “inactive”. For the same molecule, the “odorant receptor agonist call” value in assay [8] is “active”.

With `CCCCCCCCCS`, the “odorant receptor agonist call” value in assay [1], in assay [2], in assay [3], in [4], in assay [5] and in [6] was “inactive” throughout. Also, the “odorant receptor agonist call” value in [7] and in [8] was “inactive” each time.

For `O=C1Cc2ccccc2O1`, the “odorant receptor agonist call” value in assay [1], in [2], in assay [3], in [4], in [5] and in [6] was “inactive” in each case. For the same molecule, the “odorant receptor agonist call” value in assay [7] and in assay [8] was “inactive” each time.

Regarding `CCCCCCCCCC(=O)[O-].[H+]`, the “odorant receptor agonist call” value in assay [1], in [3] and in assay [7] was “active” throughout. Further, the “odorant receptor agonist call” value in [2], in [4], in [5], in assay [6], in assay [9] and in [8] was “inactive” in each case.

In the case of `CCCCCC=O`, the “odorant receptor agonist call” value in assay [1], in [2], in assay [3], in assay [4], in assay [5] and in assay [6] was “inactive” each time. Moreover, the “odorant receptor agonist call” value in [7] and in assay [8] was “inactive” throughout.

Turning to `CCCCCOC(=O)CCCCC`, the “odorant receptor agonist call” value in assay [1], in assay [2], in assay [3], in assay [4], in [5] and in assay [6] was “inactive” in each case. Also, the “odorant receptor agonist call” value in [7] and in assay [8] was “inactive” throughout.
